The values below come from ChEMBL document CHEMBL1955795, “Efficient synthesis and biological evaluation of proximicins A, B and C” (Bioorg Med Chem, 2012).

Test [1] deals with Staphylococcus aureus. Description: Antimicrobial activity against Staphylococcus aureus […] after 24 hrs by MTT assay. It counts as functional. In a few lines:
(§1)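 Broth microdilution MIC in cation-adjusted Mueller-Hinton broth adjusted to 20 mg/L Ca²⁺ and 10 mg/L Mg²⁺. Strains grown on nutrient agar 24 h at 37 °C before testing. Inoculum of 5 × 10⁵ cfu prepared in normal saline against a 0.5 McFarland standard, added to wells and incubated at 37 °C. MTT (5 mg/mL methanolic solution) added for 20 min. Yellow-to-dark-blue colour change indicated growth. MIC = lowest concentration with no growth.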
In general terms: Tetrazolium dyes change colour on reduction, which living cells bring about.

Test [2] relates to Staphylococcus aureus. The test is described as follows: Antimicrobial activity against epidemic methicillin-resistant Staphylococcus aureus 16 after 24 hrs by MTT assay. It counts as functional. The note with it: Staphylococcus aureus, 16, 24 h. The gist of the method:
as §1

Test [3] relates to Staphylococcus aureus. Description: Antimicrobial activity against Staphylococcus aureus SA 1199B over-expressing NorA MDR efflux pump after 24 hrs by MTT assay. It counts as functional. The gist of the method:
as §1

In test [4] the test system is Jurkat. The test is described as follows: Induction of apoptosis in human Jurkat 16 cells assessed as DNA fragments release from apoptotic nuclei at 20 ug/ml after 24 hrs by propidium iodide based flow cytometry analysis. It counts as functional, cell-based. In a few lines: (§2)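 Cells grown in RPMI with 10% FCS and penicillin/streptomycin at 37 °C, 5% CO2. Treated 24 h at 20 µg/mL. Apoptotic DNA fragmentation measured as propidium iodide fluorescence by flow cytometry, reported as percentage of degraded DNA.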

The subject of test [5] is L1236. The test is described as follows: Induction of apoptosis in human L1236 cells assessed as DNA fragments release from apoptotic nuclei at 20 ug/ml after 24 hrs by propidium iodide based flow cytometry analysis. It counts as functional, cell-based. In a few lines: as §2
A general note: Flow cytometry measures light scatter and fluorescence of single cells or particles in a stream.

Test [6] has as its system Jurkat. The test is described as follows: Induction of apoptosis in human Jurkat 16 cells assessed as DNA fragments release from apoptotic nuclei after 48 hrs by propidium iodide based flow cytometry analysis. It counts as functional, cell-based. The gist of the method:
(§3)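 Cells grown in RPMI with 10% FCS and penicillin/streptomycin at 37 °C, 5% CO2. Plated in duplicate and treated 48 h with increasing concentrations. DNA released from apoptotic nuclei stained with propidium iodide. Percentage DNA fragmentation quantified by flow cytometry.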

The subject of test [7] is Staphylococcus aureus. Description: Antimicrobial activity against epidemic methicillin-resistant Staphylococcus aureus 15 after 24 hrs by MTT assay. It counts as functional. The note with it: Staphylococcus aureus, 15, 24 h. In a few lines:
as §1

In test [8] the test system is Enterococcus faecalis. Description: Antimicrobial activity against Enterococcus faecalis NCTC 12697 after 24 hrs by MTT assay. It counts as functional. Particulars: NCTC 12697, 24 h. The gist of the method:
(§4)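 Broth microdilution MIC in cation-adjusted Mueller-Hinton broth supplemented to 20 mg/L Ca2+ and 10 mg/L Mg2+. Strains grown on nutrient agar 24 h at 37 °C. Inoculum of 5 × 10⁵ cfu set in normal saline against a 0.5 McFarland standard. Plates incubated at 37 °C, then MTT (5 mg/mL methanolic, 20 µL) added for 20 min. MIC taken as the lowest concentration with no yellow-to-blue colour change.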

Test [9] deals with Escherichia coli. Description: Antimicrobial activity against Escherichia coli NCTC 10418 after 24 hrs by MTT assay. It counts as functional. Particulars: NCTC 10418, 24 h. The gist of the method:
as §4

The subject of test [10] is Jurkat. The test is described as follows: Induction of apoptosis in human Jurkat 16 cells assessed as DNA fragments release from apoptotic nuclei at 50 ug/ml after 48 hrs by propidium iodide based flow cytometry analysis. It counts as functional, cell-based. The gist of the method: as §3
The subject of test [11] is L1236. The test is described as follows: Induction of apoptosis in human L1236 cells assessed as DNA fragments release from apoptotic nuclei at 50 ug/ml after 48 hrs by propidium iodide based flow cytometry analysis. It is filed as functional, cell-based. In a few lines:
as §3

Test [12] is described as follows: Cytotoxicity against human U87MG cells after 48 hrs by MTT assay. It is filed as functional, cell-based, U-87MG ATCC. The note with it: U-87 MG. In a few lines:
(§5)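 U-87 MG cells in MEM and MDA-MB-231 cells in DMEM, each with 10% FBS, L-glutamine, non-essential amino acids and sodium pyruvate, kept at 5% CO2. Log-phase cells exposed to increasing drug concentrations for 24 h, then grown in fresh medium for a further 48 h. MTT added for 4 h, formazan dissolved in DMSO, absorbance read. Viability normalised to untreated wells after subtracting Triton-treated wells. IC50 derived.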

For test [13], the system named is MDA-MB-231. The test is described as follows: Cytotoxicity against human MDA-MB-231 cells after 48 hrs by MTT assay. Particulars: MDA-MB-231, 48 h. It counts as functional, cell-based. In a few lines:
as §5

Converted amounts (≈) assume the structure as drawn. The source made the active and inactive calls. No cut-off for these calls is given here. Some results are limits rather than exact numbers.

A word on the MIC: it is the lowest concentration that inhibits growth of the organism. Read a low MIC as a more susceptible organism. On to `Cn1cc(NC(=O)c2cc(NC(=O)CNC(=N)N)cn2C)cc1C(=O)NCCC(=N)N` [NETROPSIN], for which the figures for the MIC in [1], in [2] and in test [3] were 64 µg/mL (≈ 149 µM), 128 µg/mL (≈ 297 µM) and 16 µg/mL (≈ 37.2 µM), respectively.
`COC(=O)Nc1coc(C(=O)Nc2coc(C(=O)NCCc3ccc(O)cc3)c2)c1` [PROXIMICIN B]: the result in [4] and in test [5] was Active. In test [6], the Activity entry was “Dose-dependent effect”. Further, the MIC in test [1] was 8 µg/mL (≈ 19.4 µM); in test [2] it was 8 µg/mL (≈ 19.4 µM); in [3], 4 µg/mL (≈ 9.68 µM); in test [7], 8 µg/mL (≈ 19.4 µM); in test [8] it was 4 µg/mL (≈ 9.68 µM); in test [9] it was over 128 µg/mL.
For orientation: IC50 means the concentration at which inhibition is half-maximal. On to `COC(=O)Nc1coc(C(=O)Nc2coc(C(=O)NCCc3c[nH]c4ccccc34)c2)c1` [PROXIMICIN C], for which, in test [10], the result was Active. Besides, the result in [11] was inactive. Further, the IC50 is 12.7 µg/mL (≈ 29.1 µM) in test [12] and 11.4 µg/mL (≈ 26.1 µM) in test [13]. The MIC is over 256 µg/mL in test [1]; over 256 µg/mL in test [2]; over 256 µg/mL in [3]; over 128 µg/mL in [7]; over 128 µg/mL in test [8]; over 128 µg/mL in test [9].
On to `CN(C)[C@@H]1C(O)=C(C(N)=O)C(=O)[C@@]2(O)C(O)=C3C(=O)c4c(O)cccc4[C@@](C)(O)[C@H]3C[C@@H]12` [TETRACYCLINE], for which the MIC in test [1] amounted to 0.5 µg/mL (≈ 1.13 µM); in [2] it was 0.5 µg/mL (≈ 1.13 µM); in test [3], 0.25 µg/mL (≈ 0.563 µM); in test [7], 0.12 µg/mL (≈ 0.27 µM); in test [8], 4 µg/mL (≈ 9 µM); in test [9], 0.12 µg/mL (≈ 0.27 µM).
